Most compounds without a hit are left out; they make up all but 4% or so of the library.
FN deposit inh: fibronectin deposition inhibition | AH1F fibroblasts, Alexa488-fibronectin deposition fluorescence, overnight | inhibition, % at 12.6 µM | 350,000 tested, 0.086% active | AID 743247;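 active = mean inhibition across replicates of 30% or more, regardless of how many single replicates reach that level; inconclusive = mean under 30% yet at least half of replicates reach 30%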;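 note: positive control wells lacked labelled fibronectin entirely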
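Assay system: AH1F fibroblast monolayer, labelled fibronectin deposition. Amount: 10000 cells per well. Also added: labelled fibronectin 24 nM. Compound: single-point pinned compound. Incubation: cell attachment 1 h, compound and FN exposure overnight. Detection: fluorescence after three HBSS washes, excitation 485 nm, emission 525 nm. Read-out: inhibition of fibronectin deposition signal.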
Statin myotox sup: protects C2C12 myotubes from simvastatin toxicity. ATP luminescence, 48 h; scaled: DMSO 0, geranylgeraniol control 100. rescue of ATP level, % at 7.49 µM. 330,000 tested, 0.78% active. AID 602340;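 active = mean ATP rescue above about 67%, or every replicate alone reaching that limit, limit read from the data, passing the limit was not always enough; inconclusive = no clear call, values can overlap the other calls; inactive = mean under the limit and some replicate under it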;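 note: myotubes were challenged with 10 µM simvastatin during compound exposure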
FGF22 binding: binders of recombinant human FGF22 by thermal shift | Q9HCT0 | SYPRO orange fluorescence; percent of sucrose octasulfate shift, DMSO zero | activity (Tm shift, normalised), % at 9.99 µM | 340,000 tested, 1.5% active;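 active = mean Tm shift, scaled 0 neutral to 100 positive control, at about 1.3% or above, every replicate too, limit read from the data; inconclusive = no clear call, values can overlap the other calls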
Target sequence (Q9HCT0 whole entry, looked up): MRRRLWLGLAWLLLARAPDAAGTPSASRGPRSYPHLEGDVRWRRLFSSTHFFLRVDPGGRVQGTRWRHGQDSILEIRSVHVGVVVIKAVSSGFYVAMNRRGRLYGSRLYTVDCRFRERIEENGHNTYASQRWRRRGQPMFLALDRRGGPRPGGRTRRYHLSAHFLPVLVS
Ecoli rRNA inh: inhibitors of bacterial rRNA selective over humanized ribosomes | E. coli WT GFP vs humanized-ribosome RFP mutants, fluorescence, 24 h; stronger effect = lower value; DMSO median 0, no signal -100 | GFP signal change (wild-type ribosome), % (concentration not given with the values) | 350,000 tested, 1.6% active;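 active = significant combined selectivity score with lowered wild-type GFP, culture density cut under 30%, mutant RFP and density less affected; inactive = any of these conditions unmet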
E-sel inducer: induces E-selectin expression in human endothelial cells. P16581. HUVEC E-selectin immunofluorescence imaging; normalized: neutral wells 0, TNF-alpha wells 100. activation, % at 7.58 µM. 260,000 tested, 0.37% active. AID 686992;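 active = mean E-selectin-positive cell signal at least 10% of the positive control, reached in at least 60% of replicates, without over 20% cell loss; inconclusive = no rule given, readout overlaps actives, possibly toxicity-flagged; inactive = the rest, including those meeting only one limit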
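Read-out: % PE-positive cells | Test system: HUVEC | Doses: One compound dose added by pin transfer | Buffer or medium: EGM-2 over gelatin coat | Signal: Immunofluorescence imaging | Benchmarks: TNF-alpha, DMSO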
SIRT5 block: sirtuin-5 (human) deacylase inhibition. Q9NXA8. Purified SirT5, succinyl-peptide AMC, trypsin-coupled fluorescence. inhibition, % at 15 µM. 330,000 tested, 1.1% active. AID 652115; in the data active = inhibition above about 15%; inconclusive = no clear call, values can overlap the other calls
Target sequence (Q9NXA8 whole entry, looked up): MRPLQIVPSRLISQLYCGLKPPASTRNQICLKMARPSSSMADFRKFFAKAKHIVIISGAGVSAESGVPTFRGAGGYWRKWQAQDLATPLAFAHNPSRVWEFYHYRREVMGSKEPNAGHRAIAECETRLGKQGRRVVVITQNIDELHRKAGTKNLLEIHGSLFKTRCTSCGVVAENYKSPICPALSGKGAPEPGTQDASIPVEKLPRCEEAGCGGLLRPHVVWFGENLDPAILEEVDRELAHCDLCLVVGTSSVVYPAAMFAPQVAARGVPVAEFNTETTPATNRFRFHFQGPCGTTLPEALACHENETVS
HepG2 cytotox: kills or reduces viability of HepG2 cells; AID 743480; 30 tested, under 10 active; shares compounds with Ecoli rRNA inh; ATP luminescence, 72 h; activity change, negative = cytotoxicity, unspecified at 26 µM;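 active = compounds whose fitted half-maximal signal-loss concentration is at most twice their highest valid dose; inconclusive = flat curve with 30 to 70% signal loss, or poor fit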
AID977621: wild-type E. coli growth inhibition versus H69 humanized strain – H69 mutant RFP, wild-type GFP, cherry-pick, dose response | 1,900 tested, under 10 active | shares compounds with Ecoli rRNA inh | activity change, negative = inhibition at 50 µM | fluorescence, 24 h;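 active = Wild-type ribosome reporter drop at least double the humanized mutant ribosome reporter drop, growth loss under a set limit; inconclusive = no clear call, values can overlap the other calls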;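 note: wild-type GFP and H69 mutant RFP strains grown together 50/50 in each well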
AID977628: growth of wild-type and h24-humanized E. coli strains – h24 mutant RFP vs wild-type GFP, cherry-pick, dose response | 1,900 tested, under 10 active | E. coli WT GFP strain growth, fluorescence, 24 h | shares compounds with Ecoli rRNA inh | activity change, negative = inhibition at 50 µM;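 active = compound lowering the normal-ribosome reporter at least twice as much as the humanized-ribosome reporter, growth loss under a set limit; inconclusive = no clear call, values can overlap the other calls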;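 note: wild-type GFP and h24 humanized RFP strains co-cultured 1 to 1 per well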
* hit, by the source's call; ? = inconclusive; · = no result shown; ! = a repeat was not active.

SMILES	FN deposit inh	Statin myotox sup	FGF22 binding	Ecoli rRNA inh	E-sel inducer	SIRT5 block	AID977621	AID977628	others
CCn1cc(CCC(=O)NCCc2ccccc2)c2ccccc21	-14.4	21.8	-0.2	-19.3*	0.2	-2.5	-7.97	?
O=C(Nc1ccc(Nc2ccccc2)cc1)c1ccc(F)cc1	3.5	-29.2	-0.2	-21.1*	0.0	-4.1	-3.45	-13.3
CCN1[C@@H]2c3ccc(-c4ccncc4)c(=O)n3C[C@@H]2[C@@H](CO)[C@@H]1C(=O)NCc1ccccc1	·	0.1	-0.1	-1.3	-0.3	-1.3	·	·
C[C@@H]1CN([C@H](C)CO)S(=O)(=O)c2ccc(-c3cccc(F)c3)cc2O[C@@H]1CN(C)C(=O)C1CC1	-7.1	4.6	-0.2	-7.1	-0.4	-1.7	·	·
O=C(C[C@@H]1C=C[C@H](NC(=O)CC2CC2)[C@@H](CO)O1)NCc1ccccc1	·	·	·	1.9	0.7	-2.2	·	·
CCc1ccc(CN2CCCC(CNS(=O)(=O)c3ccc(OC)cc3)C2)cc1 (stereo not given)	8.0	·	0.1	-21.8*	·	2.9	-15.8	?
CC(=O)Nc1cccc(OCc2ccc([N+](=O)[O-])cc2)c1	·	·	-0.4	-23.1*	-0.1	-0.2	-5.95	-6.55
Cc1cc([N+](=O)[O-])nn1CC(=O)N/N=C/c1ccccc1F	-4.9	·	0.0	4.4	7.7	-7.6	·	·
O=C1c2ccccc2C(c2nnnn2Cc2ccccc2)N1Cc1cccc(F)c1 (stereo not given)	-1.1	·	0.0	-23.1*!	4.5	-5.0	-4.92	-5.37
COc1ccc(CNC(=O)C[C@@H]2CC[C@H]3[C@@H](COc4ccc(NC(C)=O)cc4C(=O)N3C)O2)cc1	-10.7	3.7	0.5	4.1	0.2	-4.4	·	·
O=C(NCC1CC1)[C@H]1[C@H](CO)[C@H]2Cn3c(ccc(-c4ccncc4)c3=O)[C@H]2N1Cc1cocn1	·	-2.5	0.2	2.4	-0.6	-7.2	·	·
Cc1cc([N+](=O)[O-])nn1CC(=O)Nc1cc(F)ccc1F	4.8	·	0.4	-18.2*	0.4	-1.5	-15.6	?
CS(=O)(=O)Nc1ccccc1C(=O)NCCSc1ccccc1	2.6	2.3	0.0	-22.2*	0.0	-3.9	1.26	-8.11
CSc1nc2nc3c(cc2c(=O)n1-c1ccccc1C)CCCC3	-6.3	·	0.2	-29.5*	1.4	-1.4	-15.5	-10.9
NC(=O)C1CCN(c2cc(Cl)ccc2[N+](=O)[O-])CC1	-4.1	·	0.0	-22.1*	0.7	-1.0	-12.2	·
CCn1c(-c2ccccc2Cl)nn(CC(=O)Nc2ccccc2OC)c1=S	·	0.0	·	-20.9*	·	-1.7	-16.4	·
O=C1c2cccc(OCC(=O)N3CCCc4ccccc43)c2CCN1Cc1cccnc1	·	·	0.1	-26.4*	·	0.1	-12	·
O=C(C[C@H]1CC[C@H](NC(=O)Nc2ccccc2F)[C@H](CO)O1)NCc1ccc(-c2ccccc2)cc1	·	·	·	-19.9*	0.4	-1.5	-6.52	?
Cc1noc(C)c1NC(=O)N(C)C[C@H]1Oc2ccc(NS(=O)(=O)c3c(C)noc3C)cc2C(=O)N([C@@H](C)CO)C[C@H]1C	·	·	·	4.2	12.1	·	·	·
CCCC(=O)Nc1cccc(S(=O)(=O)N(C)c2ccccc2)c1	0.3	·	·	·	·	·	·	·
CC(NC(=O)c1c(N)[nH]c(C(=O)c2ccccc2)c1-c1ccccc1Br)c1cccc2ccccc12 (stereo not given)	0.5	·	-0.1	-26.4*	1.1	-0.1	4.58	-2.96
COc1ccc(NC(=O)c2cccc(Oc3ccc([N+](=O)[O-])cc3Cl)c2)cc1	8.0	·	0.9	-24.0*	0.3	0.1	1.75	-2.15
O=C(NCc1ccccc1)c1ccc(-c2cn[nH]c2)c2ccoc12	34.7*	-7.5	-0.2	-20.4*	0.1	-4.8	2.65	-8.21
COc1ccccc1C(=O)COC(=O)c1cccs1	4.5	-5.8	0.7	-23.9*	-0.2	-2.1	-25.2	-17.9
COC(=O)c1c(C)oc(C)c1S(=O)(=O)NC(c1ccccc1)c1ccccc1	-1.7	16.8	0.2	-34.8*	4.5	-0.4	-21	·
SMILES	FN deposit inh	Statin myotox sup	FGF22 binding	Ecoli rRNA inh	E-sel inducer	SIRT5 block	AID977621	AID977628	others
COc1ccc(OC)c(-c2nn(-c3ccccc3)cc2C(=O)N2CCc3ccccc3C2)c1	-7.9	2.5	0.1	-16.4*	·	-0.2	-13.2	·
C[C@@H]1CN([C@@H](C)CO)C(=O)Cc2cc(NC(=O)CCCCCC(=O)Nc3ccccc3N)ccc2O[C@H]1CN(C)Cc1ccc(C(F)(F)F)cc1	-13.0	?	0.0	-4.2	-0.2	0.3	·	·
O=C(O)c1cccnc1SCc1ccccc1Cl	2.9	9.5	-0.1	-21.6*	4.8	-2.1	-9.83	·
COCCOC(=O)N1C(=O)[C@@]2(c3ccccc31)[C@H](c1ccccc1OCCO)N1[C@H](c3ccccc3)[C@H](c3ccccc3)OC(=O)[C@H]1[C@@H]2C(=O)NC[C@H](O)c1ccccc1	·	·	-0.5	·	·	-0.7	·	·
Cc1ccc2c(c1)N(CC(=O)Nc1nccs1)C(=O)CO2	1.1	4.0	0.0	5.5	·	-0.8	·	·
COc1ccc(NC(=O)c2nc[nH]c2C(=O)N(C)Cc2ccccc2)cc1	-9.4	13.9	0.1	-19.1*	0.1	-1.2	?	·
Cc1nc(CNC(=O)c2cc(COc3c(F)cccc3F)on2)cs1	3.5	·	0.2	-7.6	1.4	-2.5	·	·
C[C@@H]1CN([C@@H](C)CO)S(=O)(=O)c2ccc(C#Cc3ccncc3)cc2O[C@H]1CN(C)C(=O)C1CCOCC1	·	1.2	-0.3	-1.9	0.2	7.7	·	·
CNC(=O)c1ccsc1NC(=O)c1ccc2c(c1)CCCC2	0.2	·	-0.2	-25.8*	1.3	-1.9	?	·
CS(=O)(=O)N(CC(=O)N1CCc2ccccc2C1)c1cccc(Br)c1	0.1	3.8	0.0	-22.6*	·	-3.9	-7.29	?
CC(C(=O)Nc1nc2ccccc2s1)n1cc([N+](=O)[O-])cn1 (stereo not given)	·	·	0.2	-18.4*	·	-0.3	-18	·
Cc1cc(C(=O)COC(=O)CNC(=O)c2ccccc2)c(C)n1CC1CCCO1 (stereo not given)	-0.9	·	0.2	-19.6*	-0.1	-0.3	-4.91	-9.97
CS(=O)(=O)N1CCN(c2ccccc2NC(=O)Cc2ccccc2)CC1	·	1.7	·	·	·	·	·	·
CC(=O)N(c1ccccc1)c1c(F)c(F)c(F)c(F)c1F	·	0.5	·	·	·	·	·	·
COc1ccc(CCCc2nc3ccccc3[nH]2)cc1	3.1	32.9	0.2	-21.9*	-0.4	0.0	-5.85	?
O=C(C[n+]1cccc(CNC(=O)c2ccc(OC(F)F)cc2)c1)Nc1cccc(C(F)(F)F)c1	-4.5	·	·	·	0.6	·	·	·
C[C@@H]1CN([C@H](C)CO)C(=O)Cc2cc(NC(=O)CCN3CCOCC3)ccc2O[C@H]1CN(C)S(=O)(=O)c1ccc(F)cc1	·	7.4	-0.2	-0.7	0.2	0.2	·	·
CNC(=O)c1sc(-c2ccccn2)nc1C	-22.2	·	0.1	-23.3*	-3.7	9.0	-21.4	-7.05
COc1ccc(S(=O)(=O)Nc2ccc3c(c2)C(=O)N([C@@H](C)CO)C[C@@H](C)[C@H](CN(C)C(=O)CCC(F)(F)F)OCCCC[C@@H](C)O3)cc1	·	·	-0.6	-0.8	0.1	-1.0	·	·
